In ChEMBL document CHEMBL4813946, “Discovery of novel 4-azaaryl-N-phenylpyrimidin-2-amine derivatives as potent and selective FLT3 inhibitors for acute myeloid leukaemia with FLT3 mutations” (Eur J Med Chem, 2021):
Calls of active or inactive are those of the source. The rule behind the calls is not given here.

How the values were obtained:
[1] = target: Cyclin-dependent kinase 2/cyclin E1 (Homo sapiens, UniProt P24941); assay: Inhibition of CDK2/cyclin E (unknown origin) using histone 1 protein substrate incubated for 120 mins measured after 40 mins incubation under dark by ADP-glo based luminescence assay; type: protein-complex assay
Method in brief: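 In-house ADP-Glo assay with 2 mM DMSO stocks. Kinases were CDK1/cyclin B at 1 nM, CDK2/cyclin E1 at 10 nM and CDK7/cyclin H/MAT1 at 40 nM. Substrate was histone 1 for CDK1 and CDK2, and a RNA pol II CTD peptide for CDK7. Compound at 8–10 concentrations, 1:3 serial, final DMSO 0.5%. Reactions ran 60–120 min at room temperature, then ADP-Glo reagent 40 min in the dark, then detection reagent 40 min, read by luminescence. Ki was derived from IC50 by Cheng-Prusoff.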

[2] = Inhibition of FLT3 Y591-V592insVDFREYEYD mutant (unknown origin) incubated for 120 mins by ADP-glo based luminescence assay; design: species or system Homo sapiens
[3] = target: Receptor-type tyrosine-protein kinase FLT3 (Homo sapiens, UniProt P36888, F594-R595INSR); assay: Inhibition of FLT3 F594_R595insR mutant (unknown origin) incubated for 120 mins by ADP-glo based luminescence assay
MV4-11 [4] = assay: Antiproliferative activity against human MV4-11 cells harboring FLT3-ITD mutant assessed as reduction in cell viability after 72 hrs by resazurin assay; type: functional
Method in brief: (§1)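 Cells seeded and pre-incubated 24 h at 37 °C, 5% CO2, then given a five-fold dilution series of compound (from 10 mM DMSO stock) in medium, in triplicate. Resazurin added after 72 h exposure, 4 h in dark at 37 °C. Fluorescence read at 570/585 nm, normalised to DMSO vehicle. GI50 by non-linear regression; mean ± SD of at least two replicates.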

[5] = Antiproliferative activity against human MOLM-13 cells harboring FLT3-ITD mutant assessed as reduction in cell viability after 72 hrs by resazurin assay; type: functional; conditions: MOLM-13, 72 h; method in brief: as §1
NB-4 = assay: Antiproliferative activity against human NB-4 cells harboring wild type FLT3 assessed as reduction in cell viability after 72 hrs by resazurin assay; type: functional; method in brief: as §1
MV4-11 [6] = assay: Induction of apoptosis in human MV4-11 cells assessed as viable cells at 1 x GI50 concentration incubated for 24 hrs by annexin V-FITC and propidium iodide staining based flow cytometry (reference value: 84.68 %); type: functional
MV4-11 [7] = assay: Induction of apoptosis in human MV4-11 cells assessed as early apoptotic cells at 10 x GI50 concentration incubated for 24 hrs by annexin V-FITC and propidium iodide staining based flow cytometry (reference value: 2.12 %); type: functional
MV4-11 [8] = assay: Induction of apoptosis in human MV4-11 cells assessed as late apoptotic cells at 10 x GI50 concentration incubated for 24 hrs by annexin V-FITC and propidium iodide staining based flow cytometry (reference value: 12.45 %); type: functional
MV4-11 [9] = assay: Induction of apoptosis in human MV4-11 cells assessed as viable cells at 10 x GI50 concentration incubated for 24 hrs by annexin V-FITC and propidium iodide staining based flow cytometry (reference value: 84.68 %); type: functional
MV4-11 [10] = assay: Induction of apoptosis in human MV4-11 cells assessed as late apoptotic cells at 20 x GI50 concentration incubated for 24 hrs by annexin V-FITC and propidium iodide staining based flow cytometry (reference value: 12.45 %); type: functional
MV4-11 [11] = assay: Induction of apoptosis in human MV4-11 cells assessed as late apoptotic cells at 1 x GI50 concentration incubated for 48 hrs by annexin V-FITC and propidium iodide staining based flow cytometry (reference value: 6.59 %); type: functional
MV4-11 [12] = assay: Induction of apoptosis in human MV4-11 cells assessed as early apoptotic cells at 5 x GI50 concentration incubated for 48 hrs by annexin V-FITC and propidium iodide staining based flow cytometry (Rvb =1.08 %); type: functional
MV4-11 [13] = assay: Induction of apoptosis in human MV4-11 cells assessed as necrotic cells at 20 x GI50 concentration incubated for 48 hrs by annexin V-FITC and propidium iodide staining based flow cytometry (reference value: […] %); type: functional
MV4-11 [14] = assay: Induction of apoptosis in human MV4-11 cells assessed as viable cells at 20 x GI50 concentration incubated for 48 hrs by annexin V-FITC and propidium iodide staining based flow cytometry (reference value: 91.87 %); type: functional
U-937 [15] = assay: Induction of apoptosis in human U937 cells assessed as early apoptotic cells at 1 x GI50 concentration incubated for 24 hrs by annexin V-FITC and propidium iodide staining based flow cytometry (Rvb =1.81 %); type: functional
U-937 [16] = assay: Induction of apoptosis in human U937 cells assessed as viable cells at 5 x GI50 concentration incubated for 24 hrs by annexin V-FITC and propidium iodide staining based flow cytometry (reference value: 86.80 %); type: functional
U-937 [17] = assay: Induction of apoptosis in human U937 cells assessed as viable cells at 10 x GI50 concentration incubated for 24 hrs by annexin V-FITC and propidium iodide staining based flow cytometry (reference value: 86.80 %); type: functional
U-937 [18] = assay: Induction of apoptosis in human U937 cells assessed as viable cells at 20 x GI50 concentration incubated for 24 hrs by annexin V-FITC and propidium iodide staining based flow cytometry (reference value: 85.68 %); type: functional
[19] = target: Receptor-type tyrosine-protein kinase FLT3 (Homo sapiens) (UniProt P36888); assay: Inhibition of FLT3-mediated signalling pathway in human MV4-11 cells assessed as inhibition of S6RP phosphorylation upto 20 x GI50 concentration incubated for 6 hrs by western blot analysis; type: cell-based
Method in brief: (§2)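 Cells lysed in phosphate lysis buffer with protease inhibitors and protein quantified. Western blots probed phospho and total STAT5, AKT, ERK, S6RP and eIF4E, plus full-length and cleaved PARP and caspase-3, with β-actin as loading control. At least two independent experiments.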

[20] = target: Receptor-type tyrosine-protein kinase FLT3 (Homo sapiens) (UniProt P36888); assay: Inhibition of FLT3-mediated signalling pathway in human MV4-11 cells assessed as inhibition of eIF4E phosphorylation upto 20 x GI50 concentration incubated for 6 hrs by western blot analysis; type: cell-based; method in brief: as §2
[21] = target: Receptor-type tyrosine-protein kinase FLT3 (Homo sapiens) (UniProt P36888); assay: Inhibition of FLT3-mediated signalling pathway in human MV4-11 cells assessed as increase in caspase 3 expression upto 20 x GI50 concentration incubated for 6 hrs by western blot analysis; type: cell-based; method in brief: as §2
U-937 [22] = assay: Induction of apoptosis in human U937 cells assessed as late apoptotic cells at 1 x GI50 concentration incubated for 48 hrs by annexin V-FITC staining based flow cytometry (reference value: 9.82 %); type: functional
U-937 [23] = assay: Induction of apoptosis in human U937 cells assessed as necrotic cells at 5 x GI50 concentration incubated for 48 hrs by annexin V-FITC staining based flow cytometry (reference value: 1.16 %); type: functional
U-937 [24] = assay: Induction of apoptosis in human U937 cells assessed as early apoptotic cells at 10 x GI50 concentration incubated for 48 hrs by annexin V-FITC staining based flow cytometry (reference value: 2.78 %); type: functional
U-937 [25] = assay: Induction of apoptosis in human U937 cells assessed as late apoptotic cells at 20 x GI50 concentration incubated for 48 hrs by annexin V-FITC staining based flow cytometry (reference value: 9.82 %); type: functional
[26] = target: Receptor-type tyrosine-protein kinase FLT3 (Homo sapiens) (UniProt P36888); assay: Inhibition of FLT3-mediated signalling pathway in human U-937 cells assessed as inhibition of AKT phosphorylation upto 20 x GI50 concentration incubated for 6 hrs by western blot analysis; type: cell-based; method in brief: as §2

Chain of Receptor-type tyrosine-protein kinase FLT3 (Homo sapiens) (P36888 whole entry): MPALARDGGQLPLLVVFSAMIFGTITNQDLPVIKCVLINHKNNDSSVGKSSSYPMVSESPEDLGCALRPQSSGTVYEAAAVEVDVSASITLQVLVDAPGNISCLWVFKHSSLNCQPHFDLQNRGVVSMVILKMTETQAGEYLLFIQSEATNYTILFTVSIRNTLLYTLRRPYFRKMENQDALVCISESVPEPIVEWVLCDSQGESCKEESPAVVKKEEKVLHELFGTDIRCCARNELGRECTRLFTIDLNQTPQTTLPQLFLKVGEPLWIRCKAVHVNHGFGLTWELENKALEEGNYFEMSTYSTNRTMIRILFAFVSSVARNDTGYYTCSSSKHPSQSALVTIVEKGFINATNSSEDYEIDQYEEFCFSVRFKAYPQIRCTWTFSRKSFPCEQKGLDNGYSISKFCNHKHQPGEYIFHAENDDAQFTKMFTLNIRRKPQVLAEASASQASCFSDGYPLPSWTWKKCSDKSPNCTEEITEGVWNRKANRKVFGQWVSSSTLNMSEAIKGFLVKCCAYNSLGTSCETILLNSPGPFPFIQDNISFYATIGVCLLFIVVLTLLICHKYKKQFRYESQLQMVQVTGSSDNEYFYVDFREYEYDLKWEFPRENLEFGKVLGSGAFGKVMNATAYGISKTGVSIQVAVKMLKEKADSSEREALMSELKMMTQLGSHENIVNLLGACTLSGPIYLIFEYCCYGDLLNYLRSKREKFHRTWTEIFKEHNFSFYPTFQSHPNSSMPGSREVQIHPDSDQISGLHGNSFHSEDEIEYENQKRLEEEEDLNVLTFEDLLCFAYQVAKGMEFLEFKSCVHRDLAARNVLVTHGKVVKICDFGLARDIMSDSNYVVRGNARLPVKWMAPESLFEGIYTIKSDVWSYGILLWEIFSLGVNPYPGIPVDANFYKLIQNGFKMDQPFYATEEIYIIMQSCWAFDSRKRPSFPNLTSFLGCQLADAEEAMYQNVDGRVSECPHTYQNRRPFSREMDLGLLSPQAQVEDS
Chain of Receptor-type tyrosine-protein kinase FLT3 (P36888 whole entry, looked up, stated change not applied): as the sequence (P36888 whole entry) above

CC(=O)N1CCN(c2ccc(Nc3nccc(-c4cn(C)c5ncccc45)n3)cc2)CC1
Ki [1]: > 5 µM
Ki [2]: 0.185 µM
Ki [3]: 0.054 µM
GI50 (MV4-11 [4]): 0.074 µM
GI50 [5]: 0.023 µM
GI50 (NB-4): 1.06 µM
Activity (MV4-11 [6]): 81.75%
Activity (MV4-11 [7]): 2.54%
Activity (MV4-11 [8]): 20.33%
Activity (MV4-11 [9]): 75%
Activity (MV4-11 [10]): 2.03%
Activity (MV4-11 [11]): 6.95%
Activity (MV4-11 [12]): 3.06%
Activity (MV4-11 [13]): 32.08%
Activity (MV4-11 [14]): 64.18%
Activity (U-937 [15]): 2.41%
Activity (U-937 [16]): 86.36%
Activity (U-937 [17]): 85.8%
Activity (U-937 [18]): 85.3%
inhibition [19]: Active
inhibition [20]: Active
Activity [21]: Active
Activity (U-937 [22]): 9.22%
Activity (U-937 [23]): 1.19%
Activity (U-937 [24]): 3.06%
Activity (U-937 [25]): 14.5%
inhibition [26]: Active
